Compound activity deposited in PubChem BioAssay by several laboratories.
MC4R barr agon: MC4R agonists recruiting beta-arrestin, primary screen, cell-based, luminescence, agonist arm of biased-ligand search | Melanocortin receptor 4 (Homo sapiens), P32245 | U2OS MC4R beta-arrestin complementation; percent of melanotan II response, DMSO zero | activation, % at 8.9 µM | actives 0.98% (n = 360,000) | AID 540308, 2011;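 active = activation above a per-plate cutoff, the mean activation of sample wells on that plate plus 3 SD, cut at about 8% in these data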
MPTP block: mitochondrial permeability transition pore inhibitors, primary screen, biochemical, isolated mouse mitochondria, absorbance; Ca2+ swelling absorbance, 30 min; inhibition, % at 10 µM; actives 1.4% (n = 360,000);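 active = inhibition of 50% or more, scaled per plate between neutral and stimulator controls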;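 also: 0% = DMSO wells given calcium and 100% = 1 mM EGTA wells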
MC4R antag cAMP: MC4R antagonists of cAMP signaling, primary screen, cell-based, TR-FRET, antagonist arm of biased-ligand search; Melanocortin receptor 4 (Homo sapiens), P32245; MC4R-expressing cells, MTII-stimulated cAMP, LANCE TR-FRET; inhibition, % at 6.5 µM; actives 0.48% (n = 360,000); AID 540295, 2011;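 active = inhibition above its plate's cutoff, the mean of tested wells on that plate plus 3 SD, cut at about 29% in these data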;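 also: 0% = Melanotan II alone and 100% = Melanotan II plus saturating MCL0020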
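system = U2OS cells with stable human MC4R expression | also added = Melanotan II challenge after compound preincubation | dosing = one concentration, 6.5 µM nominal | incubation = compound 30 min, challenge 1 h, detection 1 h | measured by = TR-FRET with Eu-cAMP and labeled anti-cAMP, 671 nm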
SMARCA2 activ: SMARCA2 (BRM) function activators, primary screen, cell-based, luminescence, high throughput. MG213 cells, MMTV-luciferase reporter, dexamethasone, overnight. activation, % at 9.1 µM. actives 1% (n = 370,000). AID 652017, 2013; in the data active = activation above about 7.8%;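 also: 0% = vehicle wells and 100% = reference activator wells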
ATG4B inhibitor: ATG4B protease inhibitors, primary screen, biochemical, fluorescence, uHTS; Cysteine protease ATG4B (Homo sapiens), Q9Y4P1; inhibition, % at 8.33 µM; actives 0.51% (n = 340,000); ATG4B cleavage of LC3-PLA2, NBD-HPC fluorescence, 1 h; in the data active = inhibition above about 40%
Target sequence (Q9Y4P1 whole entry, looked up): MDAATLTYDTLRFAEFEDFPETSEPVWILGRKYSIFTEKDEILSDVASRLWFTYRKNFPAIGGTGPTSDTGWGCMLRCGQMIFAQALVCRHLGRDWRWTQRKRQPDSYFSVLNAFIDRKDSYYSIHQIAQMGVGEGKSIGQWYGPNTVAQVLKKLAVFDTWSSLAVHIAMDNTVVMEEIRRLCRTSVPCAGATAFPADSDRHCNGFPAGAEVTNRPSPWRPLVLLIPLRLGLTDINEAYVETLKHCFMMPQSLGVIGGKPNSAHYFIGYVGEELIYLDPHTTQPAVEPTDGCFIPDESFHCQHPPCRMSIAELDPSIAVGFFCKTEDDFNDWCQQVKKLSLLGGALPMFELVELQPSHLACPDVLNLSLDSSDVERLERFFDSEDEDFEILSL
Rh123 counter: fluorescence retest of MPTP screen hits in isolated mitochondria, single concentration; shares compounds with MPTP block; membrane potential, Rhodamine 123 fluorescence; inhibition, % at 10 µM; actives 78% (n = 5,000); in the data active = inhibition above about 22%;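 also: 0% = DMSO vehicle and 100% = positive control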
MPTP abs DR: mitochondrial permeability transition pore inhibitors, dose response, biochemical, absorbance, uHTS hits; AID 651561, 2012; isolated mitochondria swelling; shares compounds with MPTP block; actives 58% (n = 780); IC50, µM; in the data active = IC50 below about 20 µM
MPTP cs DR: fluorescent counter-screen in isolated mitochondria, dose response, counter-screen for MPTP inhibitor project, biochemical, fluorescence, uHTS hits | isolated mitochondria counterscreen, fluorescence read-out | actives 49% (n = 780) | shares compounds with MPTP block | IC50, µM; in the data active = IC50 below about 80 µM
Numbers without * were called inactive; i = inactive; nt = not tested or not shown. Rows were chosen to be rich in hits. Some 4.1% of all compounds tested hit in one or more screens of this group.

SMILES	MC4R barr agon	MPTP block	MC4R antag cAMP	SMARCA2 activ	ATG4B inhibitor	Rh123 counter	others
C=CCn1cccc(/C=C/C(=O)c2ccc(C(C)(C)C)cc2)c1=S	-3.8	77.0*	1.1	-1.7	-0.2	4.4
CCOc1ccccc1-c1cc(-c2ccc(OC)cc2)nc2c1c(=O)n(C)c(=O)n2C	0.9	82.8*	4.5	1.4	6.8	6.0	MPTP abs DR=>100;MPTP cs DR=>80
COc1ccc2c(c1)CN1CN(CC(C)C)S(=O)(=O)CC21 (centres undefined)	nt	nt	nt	-4.7	nt	nt
COC(=O)c1cccc(NC(=O)Nc2ccc(Cl)cc2)c1	1.9	76.9*	8.7	2.7	4.5	92.3*
N=c1c2c(-c3ccccc3)c(-c3ccccc3)n(Cc3ccco3)c2ncn1CCO	-1.7	80.7*	1.8	6.7	-3.1	-2.9
CC(=O)c1cccc(NC(=O)Nc2ccc3c(c2)N(C)C(=O)CS3)c1	-2.3	90.3*	4.6	-4.4	-6.3	76.4*
COc1ccc(Nc2nc(N3CCCC3)c3ccccc3n2)cc1	3.5	102.8*	-13.7	-1.9	7.6	100.5*
COc1ccc(-c2noc(CNC(=O)Nc3ccc(F)cc3)n2)cc1	0.7	17.9	-1.6	-0.3	-9.5	nt
Cc1ccccc1-n1nc(C(=O)c2cccs2)cc(-c2nc3ccccc3[nH]2)c1=N	3.3	90.9*	-7.0	2.6	-5.8	98.1*
O=C(Nc1csc([N+](=O)[O-])c1)Nc1ccccc1Cl	3.8	88.8*	13.1	-2.6	-4.4	80.5*
O=C1CCCN2N=C(SCC(=O)Nc3cccc(F)c3)SC2=N1	-2.5	50.1*	6.5	-1.1	-1.8	15.8	MPTP abs DR=i;MPTP cs DR=38.4*
CN1C(=O)C[C@@](C#N)(C(=O)NCCc2ccccc2)[C@H]1c1ccccc1	nt	nt	nt	0.2	nt	nt
C=CCN(C)CC/C=C1\c2ccccc2CSc2ccccc21	-0.5	74.3*	2.4	-5.1	-1.3	-1.6	MPTP abs DR=17.5*;MPTP cs DR=73.9*
COc1ccc(CNC(=S)Nc2cc(OC)ccc2OC)cc1	1.4	-1.0	-4.3	-0.8	-4.0	nt
COc1ccc(CN2C(C(=O)NC3CCCC3)CSCCS2(=O)=O)cc1 (centres undefined)	nt	nt	nt	-4.8	nt	nt
Cc1ccc(N/N=C(\C#N)C(=O)c2ccsc2)cc1	-0.8	51.7*	-1.0	-0.3	4.5	71.9*
COC(=O)[C@]12C[C@H](CC(=O)NCc3ccccc3)C(=O)N(Cc3ccccc3)C1=C[C@H](C(C)(C)C)O[C@@H]2C	nt	nt	nt	-2.3	nt	nt
CCN(CC)C(=O)CC[C@H]1CC[C@]2(CCCN(CC3CC3)C2)O1	nt	nt	nt	-2.4	nt	nt
Cc1cc(F)ccc1-c1cc(C(=O)NCc2cc(C(F)(F)F)cc(C(F)(F)F)c2)[nH]n1	6.7	84.4*	8.9	-0.9	nt	104.0*
CC1(C(=O)NNC(=O)c2ccc(=O)oc2)CC1Br (centres undefined)	-2.1	1.6	3.2	0.7	5.4	nt
CC1CCc2c(c3ccccc3n2C(=O)CCl)C1 (centres undefined)	0.8	0.8	-1.1	-1.3	-1.7	nt
CN(C)CC/C=C1/c2cc(F)ccc2CSc2ccc(F)cc21	2.3	72.3*	8.8	-1.9	3.8	-2.5	MPTP abs DR=14*;MPTP cs DR=>80
O=C(O)/C=C/C(=O)Nc1ccc(OC(F)(F)F)cc1	-0.9	0.1	-1.0	-3.2	3.1	nt
C=CCn1cc(/C=N/Nc2nc3ccccc3[nH]2)c2ccccc21	1.3	63.4*	3.7	-4.2	-15.7	-21.9
CC(C)OC(=O)c1cc(NC(=S)Nc2ccc([N+](=O)[O-])cc2)cc(C(=O)OC(C)C)c1	-1.3	97.4*	1.5	-2.8	-1.4	99.6*
SMILES	MC4R barr agon	MPTP block	MC4R antag cAMP	SMARCA2 activ	ATG4B inhibitor	Rh123 counter	others
CC(C)CCNC(=S)Nc1ccc([N+](=O)[O-])cc1	1.1	97.5*	-0.5	-6.1	0.2	85.4*
Cc1cccc(-n2nc(C(=O)c3ccco3)cc(-c3nc4ccccc4[nH]3)c2=N)c1	-1.5	48.5	-15.6	0.3	6.2	nt
O=C(CCn1nnc(-c2cccs2)n1)N1CCOCC1	nt	nt	nt	-5.5	nt	nt
N#C/C(=N\Nc1ccc(Cl)cc1)C(=N)N1CCCCC1	0.1	4.0	-8.9	1.7	3.6	nt
O=C(COC(=O)c1cc(S(=O)(=O)N2CCCCC2)ccc1Cl)NC1CCCCC1	-1.6	-0.1	2.8	-0.7	nt	nt
Cc1ccc(Cl)cc1-c1cc(C(=O)NCc2cc(C(F)(F)F)cc(C(F)(F)F)c2)[nH]n1	1.9	95.7*	5.9	-4.0	nt	82.7*
CN(c1ccccc1)S(=O)(=O)c1cccc(NC(=O)CCNC(=O)c2ccc(Cl)cc2)c1	0.1	0.3	7.1	-3.8	-28.8	nt
O=C(NNc1ccnc2cc(Cl)ccc12)C1CCCCC1	-2.1	99.2*	4.7	-2.9	-17.9	90.3*
Cc1cc(Cl)ccc1NC(=S)NCCc1ccc(Cl)cc1	3.0	87.5*	-2.0	-4.0	9.4	80.6*
COC(=O)c1cc(NC(=S)Nc2cc(Cl)cc(Cl)c2)cc(C(=O)OC)c1	0.2	82.7*	-6.2	1.0	-2.2	75.2*
CN(Cc1cccs1)c1ncnc2sccc12	-1.1	57.0*	-0.7	-4.0	-0.8	63.3*
Cc1ccc(-c2csc3ncnc(NS(=O)(=O)c4ccc(Cl)cc4)c23)cc1	1.6	85.4*	3.2	1.4	14.2	63.3*
O=C(NCCCCc1ccccc1)NC[C@@H]1CC[C@@H](Cc2ccc(-c3ccccc3)cc2)O1	0.5	-1.6	9.8	-4.2	35.1	nt
O[C@H](COc1cccc(F)c1)CN1CCC(C(O)(c2ccccc2)c2ccccc2)CC1	nt	nt	nt	-2.8	nt	nt
Fc1ccc(NC(=S)N2CCCN(c3ccc(C(F)(F)F)cn3)CC2)c(F)c1	0.4	71.2*	-1.0	-5.4	3.6	44.5*
O=C(O)C1C2CCC(C2)C1C(=O)Nc1ccccc1 (centres undefined)	-1.0	2.4	8.8	-2.6	13.0	nt
Oc1ccc(Cl)cc1-c1cc(-c2cccc(Br)c2)n[nH]1	-2.8	89.1*	18.0	-1.4	1.3	68.1*
NCCCC(C(=O)O)N(C(=O)OCc1ccccc1)C(=O)OCc1ccccc1 (centres undefined)	nt	nt	nt	-2.2	nt	nt
O=C(CSc1nnc(-c2cccnc2)s1)Nc1ccnc2ccccc12	-2.1	103.8*	-9.8	-6.1	-10.7	73.4*
CCCOc1cccc(-c2cc(C(=O)NNC(=S)NCC)c3ccccc3n2)c1	3.4	50.2*	17.3	-0.8	-4.3	55.7*
